# Source: PubChem BioAssay (several laboratories)
# Sampled rows, rich in hits. Any-hit rate of the full collection: about 3.8%.
# V-ATPase pHluor = alters yeast V-ATPase proton transport; S. cerevisiae, pHLuorin cytosolic pH fluorescence; response, % at 10 µM; 350,000 compounds, 0.37% hits; in the data active = response mostly above about 7.3%, no sharp cut-off; inactive = mostly below about 5.4%; note: actives read high
# rCAG binder = molecules binding r(CAG) RNA repeats | 370,000 compounds, 1.3% hits | inhibition, % at 3 µM | AID 651821 | r(CAG) RNA repeat, TO-PRO-1 dye displacement fluorescence;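 active = inhibition above the plate cutoff, the mean of all test compounds on that plate plus 3 SD, cut at about 35% in these data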;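 note: 0% = DMSO alone and 100% = 100 µM mitoxantrone as full dye displacement; higher means more dye released from RNA so lower well fluorescence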
# Granule exo inh = lytic granule exocytosis inhibition | TALL-104 LAMP-1 surface exposure, flow cytometry; cells stimulated with thapsigargin and PMA | inhibition, % at 10 µM | 360,000 compounds, 0.66% hits | AID 651702;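 active = inhibition above about 55%, limit read from the data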
# Beta2AR agonist = activates human beta-2 adrenergic receptor causing internalization; P07550; 340,000 compounds, 0.43% hits; response, % (no concentration beside the values); Am2.2-beta2AR cells, FAP receptor internalization, flow cytometry; AID 504454;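 active = response above a set limit, near 3 SD of response in nonfluorescent compounds, cut at about 42% in these data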
# Target sequence (P07550 whole entry, looked up): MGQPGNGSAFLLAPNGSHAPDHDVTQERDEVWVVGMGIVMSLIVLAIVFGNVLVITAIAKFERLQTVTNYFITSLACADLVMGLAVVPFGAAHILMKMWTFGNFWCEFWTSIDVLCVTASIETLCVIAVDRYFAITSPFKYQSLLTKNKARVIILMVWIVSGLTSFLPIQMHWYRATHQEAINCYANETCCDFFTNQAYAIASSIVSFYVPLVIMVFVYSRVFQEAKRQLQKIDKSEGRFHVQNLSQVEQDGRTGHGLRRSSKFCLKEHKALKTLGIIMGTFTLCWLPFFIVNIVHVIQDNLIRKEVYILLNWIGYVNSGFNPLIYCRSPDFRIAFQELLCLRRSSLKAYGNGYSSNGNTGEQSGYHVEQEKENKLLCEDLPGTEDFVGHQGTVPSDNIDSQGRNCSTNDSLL
# MPTP block = permeability transition pore inhibition; inhibition, % at 10 µM; 360,000 compounds, 1.4% hits; AID 602449; isolated mouse mitochondria, Ca2+ swelling absorbance, 30 min;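 active = inhibition of 50% or more, scaled per plate between neutral and stimulator controls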;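 note: 0% = DMSO wells given calcium and 100% = 1 mM EGTA wells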
# T cell HTS = modulates CD8 T cell binding to vesicles. 2C CD8+ T cell-vesicle binding, flow cytometry; stronger effect = lower value. response (vesicle binding), % at 7 µM. 330,000 compounds, 0.068% hits;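 active = response, share of CD8 T cells binding vesicles, and their 90th percentile fluorescence all below set limits, cut at about 80% in these data, passing the limit was not always enough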;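 note: values below 100% mean blocked vesicle binding to the CD8+ T cells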
#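 Incubation: binding step 1.5 h, 37 °C, antibody labelling 20 min, ice; system: murine 2C transgenic CD8+ T lymphocytes; technique: cytometric PE anti-B7-1 and Alexa647 anti-CD8 signals after 1% paraformaldehyde fixation; also added: QL9-charged Drosophila Ld/ICAM-1/B7-1 vesicles; control set: naked versus QL9-loaded vesicles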
# Rh123 counter = mitochondrial membrane potential, counter-screen. isolated mitochondria, Rhodamine 123 fluorescence. shares compounds with MPTP block. AID 624504. 5,000 compounds, 78% hits. inhibition, % at 10 µM; in the data active = inhibition above about 22%;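 note: 0% = DMSO vehicle and 100% = positive control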
# MPTP swell DR = dose response confirmation of mitochondrial permeability transition pore inhibitors; shares compounds with MPTP block; isolated mitochondria swelling, absorbance; IC50, µM; 780 compounds, 58% hits; in the data active = IC50 below about 20 µM
# MPTP counter DR = active in counter-screen for permeability transition pore inhibitors; shares compounds with MPTP block; isolated mitochondria counterscreen, fluorescence read-out; IC50, µM; 780 compounds, 49% hits; AID 651564; in the data active = IC50 below about 80 µM
# * marks the source's active call; other numbers are inactive results; i = inactive; · = no result shown; + = active, no number.
SMILES,V-ATPase pHluor,rCAG binder,Granule exo inh,Beta2AR agonist,MPTP block,T cell HTS,Rh123 counter,others
CCOC(=O)[C@]12CCCC=C1N(Cc1ccc(OC)cc1)C(=O)[C@@H]2CC(=O)NCCCN1CCCC1=O,·,3,·,·,·,·,·,
CN(Cc1ccccc1)C(=O)NC1CCCCC1,-2,1,0,-5,0,517,·,
O=Cc1ccc(-c2cccc(C(=O)O)c2)o1,-2,-1,-6,-3,-1,406,·,
CCCCCCCCCCCCCCCCn1cc[n+](C)c1,6,4,18,8,58*,221,99*,
CN(Cc1cccs1)c1ncnc2sccc12,3,-2,-1,-5,57*,792,63*,
O=C(/C(=N\Nc1ccc(Br)cc1)Sc1nnnn1-c1ccccc1)c1ccccc1,0,30,8,4,90*,167,74*,
CCOCCCNC(=S)NCCCNc1nc2c(C)cc(C)cc2cc1C#N,0,-5,-1,16,1,·,·,
O=C1O/C(=C/c2ccccc2)c2ccccc21,3,4,0,-6,1,261,·,
O=C(N/N=C/c1cc([N+](=O)[O-])ccc1O)C12CC3CC(CC(C3)C1)C2,2,0,10,4,78*,394,54*,
Cc1cccc(-c2nsc(SCC(=O)Nc3ccc4c(c3)OCO4)n2)c1,0,2,-2,-10,54*,189,65*,
CN(Cc1c(F)cccc1Cl)C(=O)c1cccc(S(=O)(=O)N2CCN(Cc3ccccc3)CC2)c1,-2,3,1,-6,1,·,·,
O=C(O)/C=C/C(=O)Nc1ccc(OC(F)(F)F)cc1,0,-3,6,0,0,110,·,
O=C(CSCc1ccccc1)Nc1ccc(F)c(F)c1,-1,4,4,2,71*,256,63*,
CNCCCC1c2ccccc2C=Cc2ccccc21,0,13,3,17,50,496,·,
c1ccc(COc2cccc(-c3cc4nc(NCCN5CCOCC5)ccn4n3)c2)cc1,·,9,4,·,-1,·,·,
Cn1ncc2c(N3CCN(c4ccc(Cl)c(Cl)c4)CC3)ncnc21,2,-2,-1,5,88*,379,99*,
Cc1ccccc1C(=O)N[C@@H](CC(C)C)C(=O)N1CCC[C@H]1C(=O)NCc1ccccc1,·,-3,·,·,·,·,·,
CC(C)c1ccc(CNc2nc(NCC3CC3)nc3ccsc23)cc1,·,1,38,·,80*,·,99*,
CC(=O)Cc1nsc(NC(=O)c2ccc(-c3ccc(Cl)cc3Cl)o2)n1,7,6,1,-2,54*,344,38*,
COc1ccc(C(=O)/C=C/c2ccc(O)cc2)c2c1CC(O)C(C)(C)O2 (configuration not stated),-2,-2,2,-32,1,479,·,
CNCCCC1Sc2ccccc2Oc2ccccc21 (configuration not stated),-3,13,2,25,79*,513,-5,MPTP swell DR=5.1*;MPTP counter DR=>80
OCCN1CCN(CCCN2c3ccccc3Sc3ccc(Cl)cc32)CC1,4,1,19,·,53*,453,-22,
O=C(Nc1ccc(Cl)c(Cl)c1)OCc1cccnc1,-1,8,-1,-1,90*,579,95*,
O=C(CSc1ccccn1)Nc1ccc(NC(=O)CSc2ccccn2)cc1,-1,-3,-2,-7,1,439,·,
CCCCCOC(=O)C1=C(C)NC(=O)NC1c1ccc(N(C)C)cc1 (configuration not stated),2,-7,-1,-5,0,281,·,
SMILES,V-ATPase pHluor,rCAG binder,Granule exo inh,Beta2AR agonist,MPTP block,T cell HTS,Rh123 counter,others
COc1ccccc1OCCCCOc1ccccc1C(C)=O,3,2,-6,4,61*,490,61*,
COc1ccc(CC(=O)N2CCN(C(=O)c3ccc4nc(C)n(C5CCCC5)c4c3)CC2)cc1,·,-1,·,·,·,·,·,
Fc1cccc(NC(=S)Nc2ccc(Br)cc2)c1,0,7,-5,9,110*,323,96*,
Cc1oc2cc([N+](=O)[O-])c(O)c([N+](=O)[O-])c2c1C(=O)c1ccc(Cl)cc1,0,36*,14,6,76*,105,59*,
CC(C)(C)OC(=O)N1CCC[C@@H]1C(=O)N1CCC[C@@H]1C(=O)NCc1ccccc1,·,0,·,·,·,·,·,
C/C(=C\c1ccccc1)C(=O)Nc1nc2ccc([N+](=O)[O-])cc2s1,2,4,-2,-1,53*,600,66*,
CCCCN1C(=O)/C(=C/C=C2\Oc3ccccc3N2CC)SC1=S,4,-15,0,i,3,·,·,
O=C(CCc1ccccc1)N[C@H]1[C@@H](OC(=O)C2CC2)CCC[C@@]12C(=O)N(Cc1ccccc1)c1ccccc12,·,3,·,·,·,·,·,
CCc1ccccc1NC(=O)c1cc(S(=O)(=O)N2CCc3ccccc32)cn1C,-4,3,-3,-1,1,864,·,
O=C(Nc1ccc(Cl)cc1)NC1CCCCC1Cc1ccco1 (configuration not stated),1,3,2,1,105*,157,83*,
Cc1ccc(NC(=O)COc2ccccc2CNC(C)(C)CC(C)(C)C)cc1,-2,16,15,19,50*,296,34*,
COc1ccc(N2CCc3c(C)nc4c(OC)cc(OC)cc4c32)c(OC)c1,2,12,7,-1,64*,189,72*,
O=C(Nc1ccncc1)Nc1ccncc1,7,2,1,2,3,264,·,
Cc1cc(C)nc(NC(=NCCc2c[nH]c3ccccc23)NC(=O)Nc2ccccc2)n1,-2,8,6,4,6,215,·,
C=CCc1ccccc1OCCSc1nc2ccc([N+](=O)[O-])cc2s1,-5,1,-6,-2,84*,383,41*,
C#CCNC(=O)C[C@H]1C[C@@]2(C(=O)OC)C(=C[C@H](C3CCCC3)O[C@@H]2C)N(CCc2ccc(OC)c(OC)c2)C1=O,·,-2,·,·,·,·,·,
COc1ccc(CC(=O)Nc2cccc(-c3csc(C)n3)c2)cc1,0,11,1,-3,104*,442,4,MPTP swell DR=>100;MPTP counter DR=>80
S=C(Nc1ccc(Br)cc1)N1CCn2cccc2C1c1cccnc1 (configuration not stated),-3,4,0,6,97*,·,92*,
Cc1noc(-c2ccccc2)c1NC(=O)Nc1ccc(Cl)cc1,-5,4,-3,0,84*,443,97*,
O=C1/C(=C/c2cccnc2)SC(=S)N1NS(=O)(=O)c1ccccc1,3,14,-5,-6,-1,213,·,
CC(C)(C)c1nc(N2CCN(C(=O)c3ccco3)CC2)c2nnn(Cc3ccccc3)c2n1,-1,5,-2,6,54*,491,69*,
